From ChEMBL document CHEMBL2424620, “β2-Adrenoceptor agonists in the regulation of mitochondrial biogenesis” (Bioorg Med Chem Lett, 2013)
Active and inactive are the calls of the source. The calls are words filed in the database; no cut-off is given here.

Experiments:
RPT [1] = assay: Induction of Mitochondrial biogenesis in rabbit RPT cells at 10 to 3000 nM after 24 hrs by FCCP-OCR assay relative to control; format: functional, cell-based; conditions: Oryctolagus cuniculus
In short: (§1)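 Primary cultures of rabbit renal proximal tubule cells, grown under improved conditions favouring aerobic respiration, were exposed to compound (10–3,000 nM) for 24 h. FCCP-uncoupled oxygen consumption rate was then read on a Seahorse XF-96. Plates included vehicle (DMSO <0.5%), SRT1720 10 μM positive control and blanks. Results are expressed as a ratio or percent fold change versus DMSO, mean ± s.e.m., N=4. A ratio >1.15 was classed as MB.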

RPT [2] = assay: Induction of Mitochondrial biogenesis in rabbit RPT cells after 24 hrs by FCCP-OCR assay relative to control; format: functional, cell-based; conditions: Oryctolagus cuniculus; in short: as §1
[3] = molecular target: Beta-2 adrenergic receptor (Homo sapiens, UniProt P07550); assay: Binding affinity to beta-2 adrenergic receptor (unknown origin) at 1 to 10000 nM
Sequence of Beta-2 adrenergic receptor (P07550 whole entry): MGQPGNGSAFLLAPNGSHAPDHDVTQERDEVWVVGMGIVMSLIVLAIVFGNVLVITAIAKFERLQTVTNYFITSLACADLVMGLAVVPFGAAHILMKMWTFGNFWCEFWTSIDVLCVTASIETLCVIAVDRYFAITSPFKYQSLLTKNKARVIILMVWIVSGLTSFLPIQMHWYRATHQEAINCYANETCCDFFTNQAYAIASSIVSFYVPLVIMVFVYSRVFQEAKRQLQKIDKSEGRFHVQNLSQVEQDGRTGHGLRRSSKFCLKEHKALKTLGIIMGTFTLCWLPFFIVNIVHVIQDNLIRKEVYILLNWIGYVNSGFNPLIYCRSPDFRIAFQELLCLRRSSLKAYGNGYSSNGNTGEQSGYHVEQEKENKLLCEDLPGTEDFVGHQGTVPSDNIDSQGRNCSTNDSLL

| SMILES | Activity (RPT [1]) | Activity (RPT [2]) | Kd [3] [nM] |
| --- | --- | --- | --- |
| CC(C)(C)NCC(O)c1cc(Cl)c(N)c(Cl)c1 (stereo unspecified) | inactive | – | – |
| CC(C)(C)NCC(O)c1cc(O)cc(O)c1 (stereo unspecified) | – | Active | – |
| CC(C)NCC(O)c1ccc(O)c(O)c1 (stereo unspecified) | inactive | – | – |
| CC(Cc1ccc(O)cc1)NCC(O)c1cc(O)cc(O)c1 (stereo unspecified) | Active | – | – |
| CNCCC(Oc1ccccc1OC)c1ccccc1 (stereo unspecified) | Active | – | – |
| CNCC[C@@H](Oc1ccccc1C)c1ccccc1 | Active | – | – |
| C[C@@H](NCCc1ccc(O)cc1)[C@@H](O)c1ccc(O)cc1 (relative stereo) [rel-RITODRINE] | – | Active | 0.501 |
| CCC(NC1CCCC1)C(O)c1ccc(O)c(O)c1 (stereo unspecified) [CYCLOPENTYLBUTANEPHARINE] | – | Active | 10 |
| CCC(NC(C)C)C(O)c1ccc(O)c(O)c1 (stereo unspecified) [ISOETHARINE] | inactive | – | 1000 |
| CC(C)NCC(O)c1cc(O)cc(O)c1 (stereo unspecified) [METAPROTERENOL] | – | Active | 501 |
| CCC(NC(C)C)C(O)c1ccc(O)c2[nH]c(=O)ccc12 (stereo unspecified) [PROCATEROL] | Active | – | 79.4 |
